ChEMBL document CHEMBL4725282, “Discovery of a Conformationally Constrained Oxazolidinone with Improved Safety and Efficacy Profiles for the Treatment of Multidrug-Resistant Tuberculosis” (J Med Chem, 2020)
Converted amounts (≈) assume the structure as drawn.

Tests used:
[1] = test system: Mycobacterium tuberculosis; experiment: Antitubercular activity against linezolid-resistant Mycobacterium tuberculosis incubated for 7 days by microplate alamar blue assay; assay type: functional; conditions: 168 h, time 7 day
Method in brief: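 MIC determined by microplate alamar blue assay (MABA) following a published protocol.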

[2] = Ratio of MIC for antitubercular activity against linezolid-resistant Mycobacterium tuberculosis to MIC for antitubercular activity against Mycobacterium tuberculosis H37Rv; assay type: functional

## CC(=O)NC[C@@H]1OC(=O)N2c3cc(F)c(N4CCSCC4)cc3OC[C@@H]12 [listing 1 of 2 here]
[1]
  MIC: 0.24 µg/mL (≈ 0.629 µM)

## CO[C@H]1/C=C/O[C@@]2(C)Oc3c(C)c(O)c4c(O)c(c(/C=N/N5CCN(C)CC5)c(O)c4c3C2=O)NC(=O)/C(C)=C\C=C\[C@H](C)[C@H](O)[C@@H](C)[C@@H](O)[C@@H](C)[C@H](OC(C)=O)[C@@H]1C [RIFAMPIN]
[1]
  MIC: 0.03 µg/mL (≈ 0.0365 µM)

## CC(=O)NC[C@H]1CN(c2ccc(N3CCSCC3)c(F)c2)C(=O)O1 [SUTEZOLID]
[1]
  MIC: 0.96 µg/mL (≈ 2.72 µM)
[2]
  Ratio: 4

## CC(=O)NC[C@@H]1OC(=O)N2c3cc(F)c(N4CC[S+]([O-])CC4)cc3OC[C@@H]12
[1]
  MIC: 6.68 µg/mL (≈ 16.8 µM)
[2]
  Ratio: 4

## NNC(=O)c1ccncc1 [ISONIAZID]
[1]
  MIC: 0.04 µg/mL (≈ 0.292 µM)

## CC(=O)NC[C@H]1CN(c2ccc(N3CCOCC3)c(F)c2)C(=O)O1 [LINEZOLID]
[1]
  MIC: 3.92 µg/mL (≈ 11.6 µM)

## CC(=O)NC[C@@H]1OC(=O)N2c3cc(F)c(N4CCSCC4)cc3OC[C@@H]12 [listing 2 of 2 here]
[2]
  Ratio: 4
